ChEMBL document CHEMBL1772954, “Antifungal, cytotoxic and SAR studies of a series of N-alkyl, N-aryl and N-alkylphenyl-1,4-pyrrolediones and related compounds” (Bioorg Med Chem, 2011)
≈ marks a conversion by molar mass, not a printed value.

Tests used:
[1] = Cytotoxicity against human erythrocytes assessed as hemolysis by spectrometric analysis; format: cell-based, Erythrocyte
Outline: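 Human heparinized red blood cells were washed in PBS at pH 7.0 and suspended at 4% in sterile 5% glucose. Compounds from DMSO stocks were diluted in 5% glucose to final concentrations of 250 to 0.24 µg/ml and incubated with the cells at 37 °C. Released hemoglobin was read at 540 nm. HC50 is the concentration giving 50% lysis relative to the drug-free value.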

Trichophyton rubrum = test: Antifungal activity against Trichophyton rubrum C 113 2000; format: functional
Outline: (§1)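 Dermatophytes tested by CLSI M38-A2 microdilution in MOPS-buffered RPMI-1640 at pH 7.0. Inoculum 1-5 × 10^3 CFU/mL; compounds 250 to 0.24 µg/ml in twofold steps, final DMSO <1%. Incubated at 28 °C in a moist, dark chamber and read according to control growth. MIC is the lowest concentration with complete inhibition. MFC is the lowest concentration with no growth after duplicate subculture on SDA.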

Aspergillus flavus = test: Antifungal activity against Aspergillus flavus ATCC 9170; format: functional
Outline: (§2)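 Broth microdilution per CLSI M38-A2 in RPMI-1640 with MOPS at pH 7.0. Inoculum 1-5 × 10^3 CFU/mL, with twofold compound dilutions spanning 250-0.24 µg/ml (final DMSO <1%). Plates incubated at 35 °C, moist and dark, and read when the control fungus had grown. MIC is total growth inhibition. MFC comes from subculturing clear wells in duplicate onto SDA.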

SF-268 = test: Cytotoxicity against human SF268 cells assessed as cell growth after 2 days by sulforhodamine B assay; format: functional; conditions: SF-268, 48 h
Outline: (§3)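 NCI cell lines were run by the Monks method: cells were plated with compounds from DMSO stocks and incubated 2 days at 37 °C in 5% CO2, in duplicate. Cells were fixed with cold TCA, stained with 0.4% SRB, and the bound dye was solubilized in 10 mM tris-base and read at 515 nm. The zero-day control was subtracted, and GI50 was taken from the curves.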

Saccharomyces cerevisiae = test: Antifungal activity against Saccharomyces cerevisiae ATCC 9763; format: functional
Outline: (§4)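 CLSI M27-A3 broth microdilution in RPMI-1640 buffered to pH 7.0 with MOPS. Inoculum 1-5 × 10^3 CFU/mL. Compound twofold dilutions from 250 to 0.24 µg/ml, final DMSO <1%. Incubated at 35 °C in a moist, dark chamber and read at 48 h. MIC is the lowest concentration giving total growth inhibition. For MFC, 5 µL from clear wells was plated in duplicate on SDA; MFC is the lowest concentration with no growth.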

Cryptococcus neoformans = test: Antifungal activity against Cryptococcus neoformans ATCC 32264; format: functional; outline: as §4
Aspergillus niger = test: Antifungal activity against Aspergillus niger ATCC 9029; format: functional; outline: as §2
Aspergillus fumigatus = test: Antifungal activity against Aspergillus fumigatus ATCC 26934; format: functional; outline: as §2
Candida albicans = test: Antifungal activity against Candida albicans ATCC 10213; format: functional; outline: as §4
NCI-H460 = test: Cytotoxicity against human H460 cells assessed as cell growth after 2 days by sulforhodamine B assay; format: functional; conditions: NCI-H460, 48 h; outline: as §3
Nannizzia gypsea = test: Antifungal activity against Microsporum gypseum C 115 2000; format: functional; outline: as §1
MCF7 = test: Cytotoxicity against human MCF7 cells assessed as cell growth after 2 days by sulforhodamine B assay; format: functional; conditions: MCF7, 48 h; outline: as §3
[2] = test system: Trichophyton mentagrophytes; test: Antifungal activity against Trichophyton mentagrophytes ATCC 9972; format: functional; outline: as §1
Candida tropicalis = test: Antifungal activity against Candida tropicalis C 131 2000; format: functional; outline: as §4

| Structure (SMILES) | MFC (Trichophyton rubrum) [mg/L] | MIC (Trichophyton rubrum) [mg/L] | MFC (Aspergillus flavus) [mg/L] | MIC (Aspergillus flavus) [mg/L] | MFC (Saccharomyces cerevisiae) [mg/L] | MIC (Saccharomyces cerevisiae) [mg/L] | MFC (Cryptococcus neoformans) [mg/L] | MIC (Cryptococcus neoformans) [mg/L] | MFC (Aspergillus niger) [mg/L] | MIC (Aspergillus niger) [mg/L] | MFC (Aspergillus fumigatus) [mg/L] | MIC (Aspergillus fumigatus) [mg/L] | MFC (Candida albicans) [mg/L] | MIC (Candida albicans) [mg/L] | MFC (Nannizzia gypsea) [mg/L] | MIC (Nannizzia gypsea) [mg/L] | MFC [2] [mg/L] | MIC [2] [mg/L] | MFC (Candida tropicalis) [mg/L] | MIC (Candida tropicalis) [mg/L] | also measured |
| --- | --- | --- | --- | --- | --- | --- | --- | --- | --- | --- | --- | --- | --- | --- | --- | --- | --- | --- | --- | --- | --- |
| CC1=CC(=O)N(CCCc2ccccc2)C1=O | 3.9 (≈ 17 µM) | 1.95 (≈ 8.5 µM) | 31.2 (≈ 136 µM) | 31.2 (≈ 136 µM) | 62.5 (≈ 273 µM) | 15.6 (≈ 68.2 µM) | 31.2 (≈ 136 µM) | 15.6 (≈ 68.2 µM) | 31.2 (≈ 136 µM) | 31.2 (≈ 136 µM) | 31.2 (≈ 136 µM) | 15.6 (≈ 68.2 µM) | 125 (≈ 545 µM) | 62.5 (≈ 273 µM) | 7.81 (≈ 34.1 µM) | 3.9 (≈ 17 µM) | 31.2 (≈ 136 µM) | 15.6 (≈ 68.2 µM) | 125 (≈ 545 µM) | 125 (≈ 545 µM) | HC50 [1]: > 250 µg/mL; GI50 (SF-268): > 10 mg/L; GI50 (NCI-H460): > 10 mg/L; GI50 (MCF7): > 10 mg/L |
| CC1=CC(=O)N(Cc2ccccc2)C1=O | 7.81 (≈ 38.8 µM) | 3.9 (≈ 19.4 µM) | 125 (≈ 621 µM) | 62.5 (≈ 311 µM) | 62.5 (≈ 311 µM) | 31.2 (≈ 155 µM) | 31.2 (≈ 155 µM) | 15.6 (≈ 77.7 µM) | 125 (≈ 621 µM) | 62.5 (≈ 311 µM) | 62.5 (≈ 311 µM) | 31.2 (≈ 155 µM) | 125 (≈ 621 µM) | 62.5 (≈ 311 µM) | 7.81 (≈ 38.8 µM) | 3.9 (≈ 19.4 µM) | 31.2 (≈ 155 µM) | 31.2 (≈ 155 µM) | 250 (≈ 1240 µM) | 125 (≈ 621 µM) | HC50 [1]: > 250 µg/mL; GI50 (SF-268): > 10 mg/L; GI50 (NCI-H460): > 10 mg/L; GI50 (MCF7): > 10 mg/L |
| O=C1C=CC(=O)N1c1ccc(I)cc1 | 7.81 (≈ 26.1 µM) | 3.9 (≈ 13 µM) | 125 (≈ 418 µM) | 62.5 (≈ 209 µM) | 7.81 (≈ 26.1 µM) | 7.81 (≈ 26.1 µM) | 15.6 (≈ 52.3 µM) | 7.81 (≈ 26.1 µM) | 125 (≈ 418 µM) | 62.5 (≈ 209 µM) | 125 (≈ 418 µM) | 62.5 (≈ 209 µM) | 62.5 (≈ 209 µM) | 31.2 (≈ 104 µM) | 7.81 (≈ 26.1 µM) | 3.9 (≈ 13 µM) | 7.81 (≈ 26.1 µM) | 3.9 (≈ 13 µM) | 62.5 (≈ 209 µM) | 31.2 (≈ 104 µM) | HC50 [1]: > 250 µg/mL; GI50 (SF-268): > 10 mg/L; GI50 (NCI-H460): > 10 mg/L; GI50 (MCF7): > 10 mg/L |
| CC1=CC(=O)N(c2ccccc2)C1=O | 15.6 (≈ 83.5 µM) | 7.81 (≈ 41.7 µM) | 125 (≈ 668 µM) | 62.5 (≈ 334 µM) | 125 (≈ 668 µM) | 31.2 (≈ 167 µM) | 62.5 (≈ 334 µM) | 31.2 (≈ 167 µM) | 250 (≈ 1340 µM) | 125 (≈ 668 µM) | 62.5 (≈ 334 µM) | 31.2 (≈ 167 µM) | 125 (≈ 668 µM) | 62.5 (≈ 334 µM) | 15.6 (≈ 83.5 µM) | 7.81 (≈ 41.7 µM) | 62.5 (≈ 334 µM) | 31.2 (≈ 167 µM) | 125 (≈ 668 µM) | 62.5 (≈ 334 µM) | HC50 [1]: > 250 µg/mL; GI50 (SF-268): > 10 mg/L; GI50 (NCI-H460): > 10 mg/L; GI50 (MCF7): > 10 mg/L |
| O=C1C=CC(=O)N1CCc1ccccc1 | 3.9 (≈ 19.4 µM) | 1.95 (≈ 9.69 µM) | 31.2 (≈ 155 µM) | 31.2 (≈ 155 µM) | 7.81 (≈ 38.8 µM) | 3.9 (≈ 19.4 µM) | 15.6 (≈ 77.7 µM) | 7.81 (≈ 38.8 µM) | 15.6 (≈ 77.7 µM) | 15.6 (≈ 77.7 µM) | 31.2 (≈ 155 µM) | 31.2 (≈ 155 µM) | – | 3.9 (≈ 19.4 µM) | 7.81 (≈ 38.8 µM) | 3.9 (≈ 19.4 µM) | 15.6 (≈ 77.7 µM) | 7.81 (≈ 38.8 µM) | – | 15.6 (≈ 77.7 µM) | HC50 [1]: > 250 µg/mL; GI50 (SF-268): 4.1 mg/L (≈ 20.4 µM); GI50 (NCI-H460): 4.7 mg/L (≈ 23.4 µM); GI50 (MCF7): 3.6 mg/L (≈ 17.9 µM) |
| O=C(O)/C=C\C(=O)NCCCc1ccccc1 | > 250 | 250 (≈ 1070 µM) | > 250 | > 250 | > 250 | > 250 | > 250 | > 250 | > 250 | > 250 | > 250 | > 250 | > 250 | – | > 250 | 250 (≈ 1070 µM) | > 250 | > 250 | > 250 | > 250 | – |
| O=C1CCC(=O)N1CCCc1ccccc1 | > 250 | > 250 | > 250 | > 250 | > 250 | > 250 | > 250 | > 250 | > 250 | > 250 | > 250 | > 250 | > 250 | > 250 | > 250 | > 250 | > 250 | > 250 | > 250 | > 250 | – |
